Experimental findings from ChEMBL document CHEMBL2434913 (Bioorg Med Chem Lett, 2013) are described below.

Assay [1] has as its target T1, Prostaglandin G/H synthase 2 (Mus musculus) (UniProt Q05769).
T1 sequence (whole entry): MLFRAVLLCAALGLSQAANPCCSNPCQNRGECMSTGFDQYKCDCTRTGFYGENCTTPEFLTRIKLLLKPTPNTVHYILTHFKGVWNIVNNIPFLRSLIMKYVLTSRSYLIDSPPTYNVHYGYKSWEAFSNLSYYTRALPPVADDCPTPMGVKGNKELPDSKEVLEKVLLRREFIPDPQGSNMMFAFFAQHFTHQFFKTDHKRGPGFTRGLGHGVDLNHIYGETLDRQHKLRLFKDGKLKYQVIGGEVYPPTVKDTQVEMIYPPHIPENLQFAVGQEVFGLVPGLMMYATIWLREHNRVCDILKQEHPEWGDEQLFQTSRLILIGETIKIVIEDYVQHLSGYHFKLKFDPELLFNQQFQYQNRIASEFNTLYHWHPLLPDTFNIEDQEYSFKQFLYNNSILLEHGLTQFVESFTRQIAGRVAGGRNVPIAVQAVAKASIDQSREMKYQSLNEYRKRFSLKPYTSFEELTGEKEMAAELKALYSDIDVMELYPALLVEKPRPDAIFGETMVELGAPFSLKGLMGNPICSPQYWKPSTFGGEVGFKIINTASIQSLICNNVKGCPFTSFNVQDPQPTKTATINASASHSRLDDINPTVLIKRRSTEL
As to the kind of experiment: Inhibition of purified mouse COX-2 assessed as inhibition of PGE2/PGD2 formation preincubated at 10 uM for 3 mins before arachidonic acid substrate addition measured after 30 seconds by LC-MS-MS method. Put shortly:
(§1)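 Purified murine COX-2 (50 nM) preincubated 3 min with test agent at 10 µM in DMSO, alongside a solvent control. Then 2-AG or AA added at 5 µM, 37 °C, for 30 s. Read-out is percent inhibition of substrate oxygenation versus control. Mean ± SD, n = 6.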

Assay [2] concerns the target T2, Prostaglandin G/H synthase 2 (Mus musculus, UniProt Q05769).
T2 sequence (Q05769 whole entry): T1 sequence (whole entry)
As to the kind of experiment: Inhibition of purified mouse COX-2 assessed as inhibition of PGE2-G/PGD2-G formation preincubated for 3 mins before 2-AG substrate addition measured after 30 seconds by LC-MS-MS method.

In assay [3] the target is T1, Prostaglandin G/H synthase 2 (Mus musculus). The experiment in a line: Inhibition of purified mouse COX-2 assessed as inhibition of PGE2-G/PGD2-G formation preincubated at 10 uM for 3 mins before 2-AG substrate addition measured after 30 seconds by LC-MS-MS method. The method, boiled down:
as §1

Assay [4] addresses T2, Prostaglandin G/H synthase 2. As to the kind of experiment: Inhibition of purified mouse COX-2 assessed as inhibition of PGE2/PGD2 formation preincubated for 3 mins before arachidonic acid substrate addition measured after 30 seconds by LC-MS-MS method.

As usually defined, the inhibition is the percentage by which the read-out fell short of the control. As usually defined, the IC50 is the concentration needed to halve the response being measured.

In the case of `Cc1ccc(Nc2c(Cl)cc(Cl)cc2Cl)c(CC(=O)O)c1`, the inhibition in assay [1] worked out at 32%. Moreover, the IC50 in assay [2] came to 70 nM.

For `Cc1ccc(Nc2ccccc2F)c(CC(=O)O)c1`, the inhibition in assay [1] came to 0%. Besides, the IC50 in assay [2] stood at 1800 nM.

In the case of `Cc1ccc(Nc2c(C)cccc2F)c(CC(=O)O)c1`, the inhibition in assay [1] and in assay [3] was 0% each time.

Take `Cc1ccc(Nc2ccccc2)c(CC(=O)O)c1`: the inhibition amounted to 10% in assay [1] and 0% in assay [3].

Turning to `O=C(O)Cc1ccccc1Nc1c(F)cccc1Cl`, the IC50 in assay [2] is 40 nM.

Take `O=C(O)Cc1ccccc1Nc1c(F)cccc1F`: the IC50 in assay [2] came to 1200 nM.

As for `O=C(O)Cc1ccccc1Nc1ccccc1Cl`, the 50% inhibitory concentration (IC50) in assay [2] came out at 3900 nM.

In the case of `Cc1ccc(Nc2c(F)cccc2F)c(CC(=O)O)c1`, the inhibition in assay [1] stood at 0%. Besides, the IC50 in assay [2] was 1000 nM.

For the compound `Cc1cccc(F)c1Nc1ccccc1CC(=O)O`, the inhibition stood at 0% in assay [1] and 15% in assay [3].

For `O=C(O)Cc1ccccc1Nc1c(Cl)cc(Br)cc1Cl`, in assay [1], the inhibition is 55%. Besides, the IC50 came to 140 nM in assay [4] and 60 nM in assay [2].

For `O=C(O)Cc1ccccc1Nc1ccccc1F`, the inhibition in assay [1] worked out at 0%; in assay [3] it was 25%.

With `Cc1ccc(Nc2ccccc2Cl)c(CC(=O)O)c1`, the inhibition in assay [1] stood at 0%. In addition, the IC50 in assay [2] amounted to 60 nM.

Take `Cc1ccc(Nc2c(Cl)cccc2Cl)c(CC(=O)O)c1`: the inhibition in assay [1] was 60%. Also, the values for the IC50 in assay [4] and in assay [2] were 200 nM and 30 nM, respectively.
